Results from different studies.
MMP14: Matrix metalloproteinase-14 (MMP14, Homo sapiens, UniProt P50281)
Kir1 channel protein: Kir1 channel protein (Aedes aegypti, UniProt L0EQS9)
BTK: Tyrosine-protein kinase BTK (BTK, Homo sapiens, UniProt Q06187)
NTSR1: Neurotensin receptor type 1 (NTSR1, Homo sapiens, UniProt P30989)
CYP2E1: Cytochrome P450 2E1 (CYP2E1, Homo sapiens, UniProt P05181)
ABHD6: Monoacylglycerol lipase ABHD6 (ABHD6, Homo sapiens, UniProt Q9BV23)

Cn1nc(C(=O)NCc2ccc(C(=O)O)cc2)cc1-c1ccc2[nH]c(-c3cccnc3)cc2c1
IC50 (MMP14; enzyme activity, inhibitor): > 20 µM

O=C1Nc2ccc(I)cc2/C1=C/c1cc(Br)c(O)c(Br)c1
IC50 (Protein-glutamine gamma-glutamyltransferase (TGM2, Homo sapiens, UniProt P21980); enzyme activity, inhibitor): 50 µM

O=C(O)CC(=O)C(=O)O
IC50 (L-lactate dehydrogenase B chain (LDHB, Homo sapiens, UniProt P07195); enzyme activity, inhibitor): 1020 µM

O=[N+]([O-])c1ccc(N2CCN(S(=O)(=O)c3ccc(F)cc3)CC2)cc1NCc1ccccn1
IC50 (Kir1 channel protein; ion flux, inhibitor): 0.8 µM

CN1CCN(c2ccc(Nc3ncc4cc(C#N)c(=O)n(C5CCCC5)c4n3)cc2)CC1
IC50 (BTK; enzyme activity, inhibitor): 0.421 µM

COc1ccc(CNc2c(CO)cnc3c(C4CC4)cc(C#N)cc23)cn1
IC50 (Dual 3',5'-cyclic-AMP and -GMP phosphodiesterase 11A (PDE11A, Homo sapiens, UniProt Q9HCR9); enzyme activity, inhibitor): > 10 µM

Cc1noc(-c2cc3cc(-c4nc(C(=O)NCC5CCOCC5)[nH]c4C)ccc3[nH]2)n1
IC50 (MMP14; enzyme activity, inhibitor): > 20 µM

Cc1cc(O)cc(C)c1C[C@H](NC(=O)[C@@H]1CCCN1C(=O)[C@H](CCCNC(=N)N)NC(=O)[C@H](CCCNC(=N)N)N(C)C(=O)CNC(=O)[C@@H](CO)NC(=O)CNC(=O)[C@H](Cc1cn(CCNC(=O)[C@H](CC(C)C)NC(=O)[C@H](CC(C)C)NC(=O)C2OC2C(=O)O)nn1)NC(=O)CN1CCN(CC(=O)O)CCN(CC(=O)O)CCN(CC(=O)O)CC1)C(=O)N[C@H](C(=O)N[C@@H](CC(C)C)C(=O)O)C(C)(C)C (mixture of isomers)
IC50 (NTSR1; ligand displacement, radioligand): 0.045 µM

O=[N+]([O-])c1ccc(N2CCN(S(=O)(=O)c3ccccc3)CC2)cc1NCc1cccnc1
IC50 (Kir1 channel protein; ion flux, inhibitor): 0.55 µM

Cc1noc(-c2cc3cc(-c4cc(C(=O)NCc5ccc(C(=O)O)cc5)nn4C)ccc3[nH]2)n1
IC50 (MMP14; enzyme activity, inhibitor): > 20 µM

Cc1cc(Cc2cc(C)cc(C(C)(C)C)c2O)c(O)c(C(C)(C)C)c1
IC50 (Sarcoplasmic/endoplasmic reticulum calcium ATPase 1 (ATP2A1, Oryctolagus cuniculus, UniProt P04191); ATPase activity, inhibitor, absorbance; pH 7.3): 3.6 µM

O=[N+]([O-])c1ccc(N2CCN(S(=O)(=O)c3ccc(F)cc3)CC2)cc1NCc1ccncc1
IC50 (Kir1 channel protein; ion flux, inhibitor): 0.39 µM

O=C(Nc1c[nH]nc1C(=O)NC1CCNCC1)c1cc(F)cc(F)c1
IC50 (Cyclin-dependent kinase 17 (CDK17, Homo sapiens, UniProt Q00537); target engagement in cells, BRET): 1.9 µM

CC1=CC(=O)C(C(C)C)=CC1=O
IC50 (CYP2E1; enzyme activity, inhibitor, HPLC): 97 µM

CC(C)=CCCC(C)=CCn1cc(CC(P(=O)(O)O)P(=O)(O)O)nn1
IC50 (Protein farnesyltransferase (Rattus norvegicus, UniProt Q02293+Q04631); enzyme activity, inhibitor, HPLC): 500 µM

COc1cc2c(NC3CCN(C)CC3)nc(N3CCCN(C)CC3)nc2cc1OCCCN(C)C
IC50 (Lysine-specific demethylase 4E (KDM4E, Homo sapiens, UniProt B2RXH2); enzyme activity, inhibitor): > 57 µM

N#Cc1ccc(N2CCN(S(=O)(=O)c3ccc(F)cc3)CC2)cc1NCc1ccncc1
IC50 (Kir1 channel protein; ion current, inhibitor, patch clamp): 0.0276 µM

NC(=O)c1cccc(-c2cccc(OC(=O)NC3CCCCC3)c2)c1
IC50 (Arylacetamide deacetylase (Homo sapiens, UniProt P22760); enzyme activity, inhibitor): 0.19 µM

O=[N+]([O-])c1ccc(N2CCN(S(=O)(=O)c3ccc(Cl)cc3)CC2)cc1NCc1ccco1
IC50 (Kir1 channel protein; ion flux, inhibitor): 0.84 µM

COc1ccc(F)cc1C(=O)NCc1ccc(-c2nn([C@@H](C)C(F)(F)F)c(N)c2C(N)=O)cc1
IC50 (BTK; phosphorylation in cells, inhibitor, western blot): 0.0042 µM

C=CC(=O)Nc1cc(Nc2nccc(Nc3cc(Cl)c(F)cc3C(C)(C)O)n2)c(OC)cc1N1CC[C@@H](N(C)C)C1
IC50 (CYP2E1; enzyme activity, inhibitor; human, liver microsomes): > 30 µM

O=S(=O)(c1ccc(Cl)cc1)N1CCN(c2ccnc(NCc3ccncc3)c2)CC1
IC50 (Kir1 channel protein; ion flux, inhibitor): 4 to 9 µM

O=C(Oc1nsnc1N1CCOCC1)N1CCCCC1
IC50 (ABHD6; enzyme activity, inhibitor, fluorescence; lysate): 0.085 µM

COc1ccc(F)cc1C(=O)NCc1ccc(-c2nn([C@@H](C)C(F)(F)F)c(N)c2C(N)=O)cc1
IC50 (Tyrosine-protein kinase BTK (BTK, Homo sapiens, UniProt Q06187, C481G); phosphorylation in cells, inhibitor): 0.0139 µM

CC[C@H](C)[C@H](NC(C)=O)C(=O)N[C@@H](CCC(=O)O)C(=O)N[C@H](C(=O)N[C@H](C=O)CC(=O)O)[C@@H](C)O
IC50 (Caspase-8 (CASP8, Homo sapiens, UniProt Q14790); enzyme activity, inhibitor): 0.00174 µM

COc1ccc2c(Oc3ccc4c(C(=O)Nc5ccccc5N)cccc4c3)ccnc2c1
IC50 (BTK; enzyme activity, inhibitor): > 0.5 µM

Cn1nc(C(=O)NCc2ccc(C(=O)O)cc2)cc1-c1ccc2[nH]c(-c3ccncc3)cc2c1
IC50 (MMP14; enzyme activity, inhibitor): > 20 µM

N#Cc1ccc(N2CCN(S(=O)(=O)c3ccc(Cl)cc3)CC2)cc1NCc1ccncc1
IC50 (Kir1 channel protein; ion current, inhibitor, patch clamp): 0.039 µM

Cc1cc(O)cc(C)c1C[C@H](NC(=O)[C@@H]1CCCN1C(=O)[C@H](CCCNC(=N)N)NC(=O)[C@H](CCCNC(=N)N)N(C)C(=O)CNC(=O)[C@@H](CO)NC(=O)CNC(=O)[C@H](Cc1cn(CCNC(=O)[C@H](Cc2ccc(O)cc2)NC(=O)[C@H](CC(C)C)NC(=O)C2OC2C(=O)O)nn1)NC(=O)CN1CCN(CC(=O)O)CCN(CC(=O)O)CCN(CC(=O)O)CC1)C(=O)N[C@H](C(=O)N[C@@H](CC(C)C)C(=O)O)C(C)(C)C (mixture of isomers)
IC50 (NTSR1; ligand displacement, radioligand): 0.087 µM

Cc1cnc(-c2ccc(-c3ccc(NC(=O)Nc4c(F)cc(F)cc4F)cc3F)c3c2C(=O)NC3)[nH]1
IC50 (Mitogen-activated protein kinase kinase kinase 19 (MAP3K19, Homo sapiens, UniProt Q56UN5); enzyme activity, inhibitor): 0.0173 µM

Cc1noc(-c2cc3cc(-c4nc(C(N)=O)[nH]c4C)ccc3[nH]2)n1
IC50 (MMP14; enzyme activity, inhibitor): > 28 µM

O=C(Oc1nsnc1N1CCCCC1)N1CCOCC1
IC50 (ABHD6; enzyme activity, inhibitor, fluorescence; lysate): 0.052 µM

CCNC(=O)c1nc(-c2ccc3[nH]c(-c4nc(C)no4)cc3c2)c(C)[nH]1
IC50 (MMP14; enzyme activity, inhibitor): > 20 µM

O=[N+]([O-])c1ccc(N2CCN(S(=O)(=O)c3ccc(Cl)cc3)CC2)cc1NCc1ccncc1
IC50 (Kir1 channel protein; ion flux, inhibitor): 0.75 µM

Cc1noc(-c2cc3cc(-c4nc(C(=O)NCc5cccnc5)[nH]c4C)ccc3[nH]2)n1
IC50 (MMP14; enzyme activity, inhibitor): > 20 µM

O=C(O)c1cc2ccccc2c(Cc2c(O)c(C(=O)O)cc3ccccc23)c1O
IC50 (DNA polymerase eta (POLH, Homo sapiens, UniProt Q9Y253); enzyme activity, inhibitor): 79 µM
